ChEMBL document CHEMBL3352004, “(7-Benzyloxy-2,3-dihydro-1H-pyrrolo[1,2-a]indol-1-yl)acetic Acids as S1P1 Functional Antagonists” (ACS Med Chem Lett, 2014)
≈ marks a conversion by molar mass, not a printed value. One block for each compound: values may come before it.

Assays:
[1] = molecular target: T1, Sphingosine 1-phosphate receptor 4 (Homo sapiens, UniProt O95977); assay: Agonist activity at human S1P4 receptor by beta-arrestin recruitment assay
T1 sequence (O95977 whole entry): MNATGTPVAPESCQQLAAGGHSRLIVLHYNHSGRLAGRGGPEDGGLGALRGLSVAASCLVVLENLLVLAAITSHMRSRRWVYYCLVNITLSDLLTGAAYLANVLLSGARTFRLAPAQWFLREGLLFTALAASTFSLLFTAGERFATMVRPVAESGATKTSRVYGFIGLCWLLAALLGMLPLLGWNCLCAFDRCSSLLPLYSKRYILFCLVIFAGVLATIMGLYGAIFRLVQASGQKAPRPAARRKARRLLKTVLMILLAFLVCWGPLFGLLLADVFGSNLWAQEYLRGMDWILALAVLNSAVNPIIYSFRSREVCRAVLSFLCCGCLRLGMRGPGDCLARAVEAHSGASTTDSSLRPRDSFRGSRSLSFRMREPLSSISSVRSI

[2] = Ratio of drug level in brain to plasma in Sprague-Dawley rat; assay type: ADME; details: read-out: BPR
How it was run: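 Abbreviated rat CNS distribution: a single 1.0 mg/kg oral dose, with brain and plasma drug levels measured over 6 h. Brain-to-plasma ratio derived from these levels.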

[3] = Elimination half life in Sprague-Dawley rat at 1 mg/kg, po; assay type: ADME, organism-based; parameters: dose 1 mg/kg, route oral; details: in vivo, read-out: beta t1/2 (converted)
[4] = molecular target: T2, Sphingosine 1-phosphate receptor 1 (Homo sapiens, UniProt P21453); assay: Agonist activity at human S1P1 receptor by beta-arrestin recruitment assay
[5] = AUC (0 to infinity) in Sprague-Dawley rat at 1 mg/kg, iv or at 1 mg/kg, po; assay type: ADME, organism-based; details: plasma
[6] = organism: Rattus norvegicus; assay: Reduction in lymphocyte count in Sprague-Dawley rat; assay type: functional, organism-based
How it was run: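 A PK/PD model relating plasma drug concentration to circulating lymphocyte counts was used to derive the plasma concentration that reduces lymphocytes by 50% (LL IC50, ng/mL).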

[7] = Cmax in Sprague-Dawley rat at 1 mg/kg, po; assay type: ADME, organism-based; parameters: dose 1 mg/kg, route oral; details: in vivo
[8] = Systemic clearance in Sprague-Dawley rat at 1 mg/kg, iv; assay type: ADME, organism-based; parameters: dose 1 mg/kg, route intravenous; details: in vivo
[9] = Volume of distribution at steady state in Sprague-Dawley rat at 1 mg/kg, iv; assay type: ADME, organism-based; parameters: dose 1 mg/kg, route intravenous; details: in vivo, read-out: Vdss
[10] = molecular target: T2, Sphingosine 1-phosphate receptor 1; assay: Agonist activity at human S1P1 receptor assessed as cAMP accumulation by HTRF assay; assay type: functional
How it was run: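 S1P1 engagement measured as cyclase activity in a homogeneous time-resolved fluorescence (HTRF) assay.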

[11] = molecular target: Sphingosine 1-phosphate receptor 3 (Homo sapiens, UniProt Q99500); assay: Agonist activity at human S1P3 receptor by beta-arrestin recruitment assay
[12] = molecular target: Sphingosine 1-phosphate receptor 2 (Homo sapiens, UniProt O95136); assay: Agonist activity at human S1P2 receptor by beta-arrestin recruitment assay
[13] = molecular target: Sphingosine 1-phosphate receptor 5 (Homo sapiens, UniProt Q9H228); assay: Agonist activity at human S1P5 receptor by beta-arrestin recruitment assay
[14] = Tmax in Sprague-Dawley rat at 1 mg/kg, po; assay type: ADME, organism-based; parameters: dose 1 mg/kg, route oral; details: in vivo
[15] = Oral bioavailability in Sprague-Dawley rat at 1 mg/kg; assay type: ADME, organism-based; details: in vivo
[16] = Half life in human; assay type: ADME, organism-based; details: in vivo
[17] = Activation of Inward rectifier potassium channel in human atrial myocytes; assay type: cell-based; details: Cardiac atrium

T2 sequence (P21453 whole entry): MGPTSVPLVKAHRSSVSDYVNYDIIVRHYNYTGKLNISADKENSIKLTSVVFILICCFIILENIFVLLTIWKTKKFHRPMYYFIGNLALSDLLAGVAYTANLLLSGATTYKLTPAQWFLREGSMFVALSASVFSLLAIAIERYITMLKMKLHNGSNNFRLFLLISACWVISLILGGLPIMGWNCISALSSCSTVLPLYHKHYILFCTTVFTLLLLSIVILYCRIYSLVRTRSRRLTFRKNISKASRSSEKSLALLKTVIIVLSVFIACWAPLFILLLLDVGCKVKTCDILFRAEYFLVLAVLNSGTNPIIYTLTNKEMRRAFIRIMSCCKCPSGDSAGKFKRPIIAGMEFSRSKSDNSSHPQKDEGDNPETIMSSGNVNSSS
Chain of Sphingosine 1-phosphate receptor 5 (Q9H228 whole entry): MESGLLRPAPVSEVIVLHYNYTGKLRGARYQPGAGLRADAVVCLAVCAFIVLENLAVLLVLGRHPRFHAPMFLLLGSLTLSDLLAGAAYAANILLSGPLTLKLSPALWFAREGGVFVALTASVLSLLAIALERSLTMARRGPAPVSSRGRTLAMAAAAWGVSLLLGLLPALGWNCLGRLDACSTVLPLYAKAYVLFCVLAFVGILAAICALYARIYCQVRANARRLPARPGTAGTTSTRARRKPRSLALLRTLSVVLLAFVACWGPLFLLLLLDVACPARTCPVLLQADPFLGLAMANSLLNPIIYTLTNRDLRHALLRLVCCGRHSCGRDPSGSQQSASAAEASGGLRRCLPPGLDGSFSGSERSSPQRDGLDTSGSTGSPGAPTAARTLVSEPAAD
Chain of Sphingosine 1-phosphate receptor 2 (O95136 whole entry): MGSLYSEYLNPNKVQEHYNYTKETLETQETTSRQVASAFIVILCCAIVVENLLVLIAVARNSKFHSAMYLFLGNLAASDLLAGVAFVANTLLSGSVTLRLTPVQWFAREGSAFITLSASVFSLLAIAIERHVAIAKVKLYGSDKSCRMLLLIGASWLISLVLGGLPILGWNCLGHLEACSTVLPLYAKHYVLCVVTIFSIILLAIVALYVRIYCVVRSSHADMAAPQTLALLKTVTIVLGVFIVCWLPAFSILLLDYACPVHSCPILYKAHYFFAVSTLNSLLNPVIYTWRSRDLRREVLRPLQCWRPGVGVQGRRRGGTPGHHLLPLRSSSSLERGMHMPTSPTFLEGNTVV
Chain of Sphingosine 1-phosphate receptor 3 (Q99500 whole entry): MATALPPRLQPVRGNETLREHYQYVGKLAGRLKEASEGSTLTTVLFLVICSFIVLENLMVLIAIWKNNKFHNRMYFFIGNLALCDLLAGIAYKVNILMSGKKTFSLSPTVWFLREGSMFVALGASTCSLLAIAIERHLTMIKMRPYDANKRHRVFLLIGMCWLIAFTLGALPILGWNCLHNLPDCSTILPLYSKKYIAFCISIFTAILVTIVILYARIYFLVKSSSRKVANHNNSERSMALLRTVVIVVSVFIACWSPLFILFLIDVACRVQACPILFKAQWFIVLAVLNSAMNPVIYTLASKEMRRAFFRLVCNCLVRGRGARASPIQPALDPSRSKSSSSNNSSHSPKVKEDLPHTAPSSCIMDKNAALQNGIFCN

EC50 [1]: > 10000 nM
Kp [2]: 0.016
half-life [3]: 3.99 h
EC50 [4]: 11 nM
AUC(0-inf) [5]: 3990 ng·h/mL
IC50 [6]: 0.21 µg/mL (≈ 0.519 µM)
Cmax [7]: 569 ng/mL
clearance [8]: 2.18 mL/min/kg
Vd [9]: 0.732 L/kg
EC50 [10]: 0.13 nM
EC50 [11]: > 10000 nM
EC50 [12]: > 10000 nM
EC50 [13]: 410 nM
Tmax [14]: 2 h
bioavailability [15]: 49.8%
SMILES: CC(C)Oc1ccc(COc2ccc3c(c2)cc2n3CCC2CC(=O)O)cc1C#N (stereo in doubt; 19a)

half-life [16]: 89 h
SMILES: CCCCCCCCc1ccc(CCC(N)(CO)CO)cc1 [FINGOLIMOD]

SMILES: CCCCCCCCCCCCC/C=C/[C@@H](O)[C@@H](N)COP(=O)(O)O
EC50 [17]: 2.1 nM
